Measured values: ChEMBL document CHEMBL1154220, “Inhibitors of aldose reductase and formation of advanced glycation end-products in moutan cortex (Paeonia suffruticosa)” (J Nat Prod, 2009)

How the values were obtained:
[1] = Inhibition of advanced glycation end product formation after 14 day in phosphate buffer at pH7.4 by spectrofluorimetry; format: physicochemical
Method in brief: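 BSA (10 mg/mL stock) in 50 mM phosphate pH 7.4 with 0.02% sodium azide, plus 0.2 M fructose and glucose, incubated with serially diluted samples at 37 °C for 14 days in screw-cap tubes. Aminoguanidine served as reference. Fluorescence read at ex 350/em 450 nm. IC50 from dose-response curves, triplicate, mean ± SE.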

[2] = biological target: Aldo-keto reductase family 1 member B1 (Rattus norvegicus, UniProt P07943); assay: Inhibition of Sprague-Dawley rat lens aldose reductase by spectrofluorimetry; format: single protein
Method in brief: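 Crude enzyme: supernatant of lenses from 8-week-old rats (250-280 g), homogenized in 135 mM Na/K phosphate pH 7.0 with 0.5 mM PMSF and 10 mM 2-mercaptoethanol, spun 14 000 rpm 30 min. NADP converted to fluorophore with NaOH/imidazole at 60 °C for 10 min, read ex 360/em 460 nm. IC50 from dose-response curves, triplicate, mean ± SE.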

Row | Structure (SMILES) | IC50 [1] [µM] | IC50 [2] [µM]
1 | CCCCO[C@]12C[C@]3(C)OC(O1)[C@]1(COC(=O)c4ccccc4)[C@@H]2C[C@@]31O[C@@H]1O[C@H](CO)[C@@H](O)[C@H](O)[C@H]1O | 10.8 | 36.2
2 | CO[C@H]1O[C@@]2(C)CC(=O)[C@H]3C[C@]2(O[C@@H]2O[C@H](COC(=O)c4ccccc4)[C@@H](O)[C@H](O)[C@H]2O)[C@]13COC(=O)c1ccccc1 | > 500 | > 50
3 | Cc1cc2c(cc1O)[C@@H](CO)CO2 | 177 | > 50
4 | C[C@@]12C[C@@]3(O)OC(O1)[C@]1(COC(=O)c4ccc(O)cc4)[C@@H]3C[C@@]21O[C@H]1O[C@H](COC(=O)c2ccccc2)[C@@H](O)[C@H](O)[C@H]1O | > 500 | > 50
5 | C[C@@]12C[C@@]3(O)OC(O1)[C@]1(COC(=O)c4ccc(O)cc4)[C@@H]3C[C@@]21O[C@@H]1O[C@H](COC(=O)c2ccccc2)[C@@H](O)[C@H](O)[C@H]1O | > 500 | > 50
6 | C=C1CC[C@]2(C(=O)O)CC[C@]3(C)C(=CC[C@@H]4[C@@]5(C)CC[C@H](O)[C@@](C)(CO)[C@@H]5CC[C@]43C)[C@@H]2C1 | > 500 | 28.8
7 | CO[C@@]12C[C@@H]3C(=O)[C@@](C)(C1)OC(O2)[C@H]3COC(=O)c1ccccc1 | > 500 | > 50
8 | O=C(O)CC1(CC(=O)O)CCCC1 |  | 31.8
9 | C[C@@]12C[C@@]3(O)O[C@@H](O1)[C@]1(COC(=O)c4ccccc4)[C@@H]3C[C@]12O[C@@H]1O[C@H](COC(=O)c2ccccc2)[C@@H](O)[C@H](O)[C@H]1O [BENZOYLPAEONIFLORIN] | > 500 | > 50
10 | C[C@@]12C[C@@]3(O)O[C@@H](O1)[C@]1(COC(=O)c4ccccc4)[C@@H]3C[C@]12O[C@@H]1O[C@H](COC(=O)c2cc(O)c(O)c(O)c2)[C@@H](O)[C@H](O)[C@H]1O [GALLOYLPAEONIFLORIN] | 11.3 | 44.6
11 | C[C@@]12C[C@@]3(O)OC(O1)[C@]1(COC(=O)c4ccccc4)[C@@H]3C[C@@]21O[C@@H]1O[C@H](COC(=O)c2ccc(O)cc2)[C@@H](O)[C@H](O)[C@H]1O [NUDANPINOSIDE H] | > 500 | > 50
12 | C[C@@]12C[C@@]3(O)O[C@@H](O1)[C@]1(COC(=O)c4ccc(O)cc4)[C@H]3C[C@@]12O[C@@H]1O[C@H](CO)[C@@H](O)[C@H](O)[C@H]1O [OXYPAEONIFLORIN] | > 500 | > 50
13 | C[C@@]12CC(=O)[C@H]3C[C@]1(O)O[C@H](O2)[C@@H]3COC(=O)c1ccccc1 [PAEONIFLORIGENONE] | > 500 | > 50
14 | C[C@@]12C[C@@]3(O)O[C@@H](O1)[C@]1(COC(=O)c4ccccc4)[C@H]3C[C@@]12O[C@@H]1O[C@H](CO)[C@@H](O)[C@H](O)[C@H]1O [PAEONIFLORIN] | > 500 | > 50
15 | COc1ccc(C(C)=O)c(O[C@@H]2O[C@H](CO[C@@H]3OC[C@H](O)[C@H](O)[C@H]3O)[C@@H](O)[C@H](O)[C@H]2O)c1 [PAEONOLIDE] | > 500 | > 50
16 | COc1ccc(C(C)=O)c(O)c1 [PAEONOL] | > 500 | > 50
17 | CC1(C)[C@@H](O)CC[C@]2(C)[C@H]3C=CC4=C(O)C(=O)C(=O)[C@@]4(C)[C@]3(C)CC[C@@H]12 [PALBINONE] | > 500 | 11.4
18 | N=C(N)NN [PIMAGEDINE] | 1030 | 
